Most compounds without a hit are left out; they make up all but 4.1% or so of the library.
FLuc act counter = affects firefly luciferase, flagging false hits in luciferase stimulation screens; P08659; ATPlite luciferase biochemical, luminescence, 10 min; 0 = ATP-free wells, 1 = DMSO control; activation factor at 10 µM; 200,000 tested, under 10 active; AID 1027;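 active = luciferase activation factor, scaled between plate controls, of at least 2 with compound at 10 µM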
Target sequence (P08659 whole entry, looked up): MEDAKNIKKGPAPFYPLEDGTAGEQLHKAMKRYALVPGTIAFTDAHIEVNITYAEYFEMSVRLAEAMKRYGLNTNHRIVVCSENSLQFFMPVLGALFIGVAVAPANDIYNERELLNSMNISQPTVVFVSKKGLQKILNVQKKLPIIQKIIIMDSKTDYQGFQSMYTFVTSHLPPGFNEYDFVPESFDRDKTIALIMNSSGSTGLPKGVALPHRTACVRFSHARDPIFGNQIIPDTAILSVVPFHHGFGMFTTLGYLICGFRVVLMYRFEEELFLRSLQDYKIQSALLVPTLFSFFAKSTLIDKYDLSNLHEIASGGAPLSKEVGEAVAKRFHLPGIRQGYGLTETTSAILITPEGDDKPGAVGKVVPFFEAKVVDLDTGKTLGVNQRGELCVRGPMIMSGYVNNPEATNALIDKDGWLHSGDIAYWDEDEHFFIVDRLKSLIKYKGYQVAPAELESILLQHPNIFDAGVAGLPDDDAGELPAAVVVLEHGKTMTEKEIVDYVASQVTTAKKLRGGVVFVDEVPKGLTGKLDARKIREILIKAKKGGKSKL
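Assay system – cell-free luciferase reagent · Medium – PBS-based ATP solution · Dosing – test compounds dosed from 2 mM stocks in 100% DMSO · Timing – 10 min, room temperature · Technique – light output (luminescence) · Measure – luminescence gain marking luciferase activators · Controls – No-ATP low control, compound-free enzyme-plus-ATP high control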
NF-kB neuron act = compounds increasing NF-kB expression in human neuronal cells; actives 1.6% (n = 190,000); AID 1239; fold change at 12.5 µM; NF-kB reporter expression; hits give high values; in the data active = fold change above about 3.3
FLuc inhib CS = Photinus pyralis luciferase inhibition counter-screen. inhibition, % at 10 µM. ATPLite firefly luciferase biochemical luminescence, 10 min. actives 1.5% (n = 200,000). P08659;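 active = inhibition above about 50% when tested at 10 µM, limit read from the data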
STAT1 activator = increases IFN-gamma driven STAT1 reporter signal; NIH 3T3 STAT1-luciferase reporter, luminescence; 100% = IFN-gamma alone, no compound; activation (% of control), % at 5.5 µM; actives 2.6% (n = 200,000);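 active = activation above the screen-wide mean activation plus 3 SD, cut at about 130% in these data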;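 also: raw ratio to IFN-gamma control signal so 100% means no change and 0% no light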
APP 5'UTR act = APP 5'UTR luciferase reporter activation; SH-SY5Y APP 5'UTR luciferase reporter, luminescence; zero percent = DMSO vehicle wells; activation, % at 2 µM; AID 1276; actives 1% (n = 190,000);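 active = activation above a set limit, based on mean plus 3 SD of controls, cut at about 140% in these data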
The depositor's hits bear a star; / = no result given.

SMILES | FLuc act counter | NF-kB neuron act | FLuc inhib CS | STAT1 activator | APP 5'UTR act
C=CCNC(=O)NC(=O)COC(=O)c1nc2nccc(C)n2n1 | 1.1 | 1.22 | -7.2 | 105.0 | 15.1
CCOc1cc(/C=N/NC(N)=S)cc(Br)c1OCc1ccccc1C | 1 | 1.09 | 1.5 | 105.1 | 18.6
Cc1ccc(C(=O)Oc2ccc(N3C(=O)CCC3=O)c(C)c2)cc1 | 0.5 | 1.08 | 54.3* | 111.1 | 2.1
COc1ccc(C(=O)Nc2ccc(N3CCN(C(=O)c4ccccc4)CC3)cc2)cc1[N+](=O)[O-] | 1 | 1.02 | 1.3 | 97.1 | 2.9
COC(=O)c1ccc(Cl)c(NC(=O)c2ccc(-c3ccccc3)cc2)c1 | 1 | 1.3 | -4.6 | 101.2 | -2.4
COc1ccc(-c2csc(N3C(=O)C4C5c6ccccc6C(c6ccccc65)C4C3=O)n2)cc1 (stereo not drawn) | 1.1 | 1.01 | -5.7 | 93.7 | -7.8
COc1ccc(C(=O)/C=C/c2ccc(F)cc2)c(OC(=O)c2ccc([N+](=O)[O-])cc2)c1 | 1 | 1.58 | -3.6 | 104.3 | 8.3
CCN(C(=O)c1cc2ccccc2oc1=O)c1cccc(C)c1 | 1 | 1.25 | 2.6 | 100.8 | 6.1
Cc1ccc(O)c(-c2cc(-c3cccc(F)c3)n[nH]2)c1 | 1 | 5.04* | -4.3 | 93.2 | 43.3
COC(=O)c1c(NC(=O)C2CC2)sc2c1CCCC2 | 1.1 | 0.96 | -9.4 | 101.7 | 9.0
COc1ccc(-c2cc3nnc(-c4ccccc4)nc3s2)cc1 | 0.8 | 1.09 | 24.3 | 134.6* | 27.7
Cc1cc(-c2csc(N)n2)c(C)n1Cc1ccco1 | 1 | 1.17 | -2.4 | 96.6 | 7.8
Cc1ccc(S(=O)(=O)N2CCOCC2)cc1NC(=O)COC(=O)CNC(=O)c1ccc(C(C)(C)C)cc1 | 0.2 | 1.2 | 81.0* | 98.6 | 25.2
COCC(C)N=C1NN=C(c2ccc(NC(C)=O)cc2)CS1 (stereo not drawn) | 0.8 | 1.26 | 20.4 | 100.1 | 29.9
COc1cccc(C(=O)Nc2ccc(N(C)C)cc2)c1OC | 0.6 | 2.11 | 41.9 | 142.0* | 53.0
O=C(Sc1cccc2cccnc12)c1ccc(F)cc1 | 1 | 0.15 | -3.6 | 173.2* | -71.2
O=c1sc2ccccc2n1CCCOc1ccccc1 | 0.9 | 2.76 | 14.2 | 131.3* | 70.9
O=C1C2C3c4ccccc4C(c4ccccc43)C2C(=O)N1/N=C/c1cccc(O)c1 (stereo not drawn) | 1.1 | 0.75 | -6.6 | 99.9 | -2.4
O=C(CO)N/N=C/c1c2ccccc2cc2ccccc12 | 1 | 1.24 | -4.6 | 104.0 | 12.3
COc1ccccc1C(=O)Nc1ccc(C2=NNC(=O)CC2C)cc1 (stereo not drawn) | 0.9 | 0.95 | 11.4 | 99.1 | 19.2
CC(C)c1c(O)nc(SCc2ccccc2)[nH]c1=O | 1.1 | 0.92 | -5.7 | 103.2 | -3.2
Cc1cn2nc(N)c3ccccc3c2n1 | 1 | 1.09 | 0.2 | 98.9 | 0.0
COc1ccc(-c2cc(-c3ccccc3O)[nH]n2)cc1OC | 0.7 | 6.83* | 28.5 | 108.6 | 193.8*
CCOC(=O)c1sc(-c2ccc(Br)cc2)cc1N | 0.9 | 2.5 | 13.0 | 137.3* | 77.0
CC1CN(c2ncnc3c2cnn3-c2ccc(Cl)cc2)CC(C)O1 (stereo not drawn) | 0.8 | 1.48 | 16.5 | 146.7* | 46.6
SMILES | FLuc act counter | NF-kB neuron act | FLuc inhib CS | STAT1 activator | APP 5'UTR act
CC(=O)Nc1ccc(-c2cn3cc(C)ccc3n2)cc1 | 0.2 | 5.93* | 83.9* | 130.0* | 149.4*
Clc1nc(CN2CCOCC2)nc2sc3c(c12)CCC3 | 1.1 | 1.31 | -6.3 | 102.9 | 2.7
Cc1ccccc1NC(=S)NC(=O)c1cncc(Br)c1 | 1 | 1.4 | -3.3 | 100.0 | 7.4
Cc1ccc2oc(-c3cccc(NC(=O)C4CCCO4)c3)nc2c1 (stereo not drawn) | 0.7 | 3.99* | 30.3 | 139.8* | 55.9
COc1cc(SC)ccc1C(=O)Nc1nccs1 | 0.1 | 1.04 | 91.5* | 70.0 | 190.4*
CCN(CC)C(=O)Oc1ccc2c(=O)c(-c3ccc(OC)cc3)coc2c1 | 1 | 1.79 | 0.7 | 143.6* | 74.1
N#C/C(=C/c1cccs1)c1nc2ccccc2[nH]1 | 1 | 1.65 | 3.3 | 144.6* | 68.5
CCC(C)(C)C1CCc2c(sc(NC(=O)c3cccs3)c2C(N)=O)C1 (stereo not drawn) | 0.9 | 1.22 | 10.0 | 84.8 | 19.6
COc1ccc(-n2ncc3c(N4CCN(c5cc(C)ccc5C)CC4)ncnc32)cc1 | 1 | 1.13 | -3.7 | 103.6 | -3.2
CSc1nc(C)cc(Oc2ccc(OCC(N)=O)nn2)n1 | 1.1 | 1.02 | -10.7 | 99.2 | 23.1

Screening data (PubChem)
